Experiments:
Assay type in all cases: toxicity, cell-based
U2OS [1] = test: Multiplex assay against U2OS; conditions: human
Summary of the method: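 Phenotypes for tubulin, mitochondrial mass and membrane permeability are expressed as per cents of healthy-nucleus cells. Cells were stained live at seeding with Hoechst33342, BioTracker Green Microtubule Cytoskeleton Dye, MitoTracker Red and Annexin V Alexa Fluor 680, then imaged after compound addition on a CQ1 microscope at 37°C and 5% CO2. Machine-learning gating in CellPathfinder separated Hoechst high-intensity objects from normal cells, divided normal cells by nuclear state (healthy, pyknosed, fragmented) and divided pyknosed cells into mitotic or apoptotic.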

HEK-293T = test: Incucyte cell viability with HEK293T; conditions: human, 10 µM, compound concentration 10 uM; note: filed as whole numbers so only -1 and 0 and 1 occur
Fibroblast = test: Incucyte cell viability with human fibroblast; conditions: 10 µM, compound concentration 10 uM; note: filed as whole numbers so only -1 and 0 and 1 occur
U2OS [2] = test: Incucyte cell viability with U2OS; conditions: human, 10 µM, compound concentration 10 uM; note: filed as whole numbers so only -1 and 0 and 1 occur
[3] = 12 h, 1 µM, compound concentration 1 uM, replicate 1
[4] = 12 h, 1 µM, compound concentration 1 uM, replicate 2
[5] = 12 h, 10 µM, compound concentration 10 uM, replicate 1
[6] = 12 h, 10 µM, compound concentration 10 uM, replicate 2
[7] = 24 h, 1 µM, compound concentration 1 uM, replicate 1
[8] = 24 h, 1 µM, compound concentration 1 uM, replicate 2
[9] = 24 h, 10 µM, compound concentration 10 uM, replicate 1
[10] = 24 h, 10 µM, compound concentration 10 uM, replicate 2
[11] = 48 h, 1 µM, compound concentration 1 uM, replicate 1
[12] = 48 h, 1 µM, compound concentration 1 uM, replicate 2
[13] = 48 h, 10 µM, compound concentration 10 uM, replicate 1
[14] = 48 h, 10 µM, compound concentration 10 uM, replicate 2
[15] = 6 h, replicate number 1, timepoint 6 hours
[16] = 12 h, replicate number 1, timepoint 12 hours
[17] = 18 h, replicate number 1, timepoint 18 hours
[18] = 24 h, replicate number 1, timepoint 24 hours

COc1ccc(NS(=O)(=O)c2sc3ccc(Cl)cc3c2C)cc1N1CCNCC1.Cl
Population Apoptotic (%) (U2OS [1]; [3]): 57% | Population Fragmented Nuclei (%) (U2OS [1]; [3]): 12% | Population Healthy Nuclei (%) (U2OS [1]; [3]): 74% | Population Hoechst High Intensity Objects (%) (U2OS [1]; [3]): 6% | Population Membrane Permeable-Phenotype (%) (U2OS [1]; [3]): 6% | Population Mitochondria Different-Phenotype (%) (U2OS [1]; [3]): 11% | Population Mitotic Cells (%) (U2OS [1]; [3]): 42% | Population Normal (%) (U2OS [1]; [3]): 93% | Population Pyknosed Nuclei (%) (U2OS [1]; [3]): 12% | Population Tubulin-Different-Phenotype (%) (U2OS [1]; [3]): 10% | Total Cell Count (U2OS [1]; [3]): 172 | Population Apoptotic (%) (U2OS [1]; [4]): 28% | Population Fragmented Nuclei (%) (U2OS [1]; [4]): 13% | Population Healthy Nuclei (%) (U2OS [1]; [4]): 69% | Population Hoechst High Intensity Objects (%) (U2OS [1]; [4]): 12% | Population Membrane Permeable-Phenotype (%) (U2OS [1]; [4]): 0% | Population Mitochondria Different-Phenotype (%) (U2OS [1]; [4]): 26% | Population Mitotic Cells (%) (U2OS [1]; [4]): 71% | Population Normal (%) (U2OS [1]; [4]): 87% | Population Pyknosed Nuclei (%) (U2OS [1]; [4]): 16% | Total Cell Count (U2OS [1]; [4]): 69 | Population Apoptotic (%) (U2OS [1]; [5]): 43% | Population Fragmented Nuclei (%) (U2OS [1]; [5]): 12% | Population Healthy Nuclei (%) (U2OS [1]; [5]): 57% | Population Hoechst High Intensity Objects (%) (U2OS [1]; [5]): 5% | Population Membrane Permeable-Phenotype (%) (U2OS [1]; [5]): 29% | Population Mitochondria Different-Phenotype (%) (U2OS [1]; [5]): 97% | Population Mitotic Cells (%) (U2OS [1]; [5]): 56% | Population Normal (%) (U2OS [1]; [5]): 94% | Population Pyknosed Nuclei (%) (U2OS [1]; [5]): 30% | Population Tubulin-Different-Phenotype (%) (U2OS [1]; [5]): 97% | Total Cell Count (U2OS [1]; [5]): 162 | Population Apoptotic (%) (U2OS [1]; [6]): 61% | Population Fragmented Nuclei (%) (U2OS [1]; [6]): 14% | Population Healthy Nuclei (%) (U2OS [1]; [6]): 56% | Population Hoechst High Intensity Objects (%) (U2OS [1]; [6]): 4% | Population Membrane Permeable-Phenotype (%) (U2OS [1]; [6]): 25% | Population Mitochondria Different-Phenotype (%) (U2OS [1]; [6]): 100% | Population Mitotic Cells (%) (U2OS [1]; [6]): 38% | Population Normal (%) (U2OS [1]; [6]): 95% | Population Pyknosed Nuclei (%) (U2OS [1]; [6]): 29% | Population Tubulin-Different-Phenotype (%) (U2OS [1]; [6]): 94% | Total Cell Count (U2OS [1]; [6]): 49 | Population Apoptotic (%) (U2OS [1]; [7]): 52% | Population Healthy Nuclei (%) (U2OS [1]; [7]): 76% | Population Hoechst High Intensity Objects (%) (U2OS [1]; [7]): 5% | Population Membrane Permeable-Phenotype (%) (U2OS [1]; [7]): 3% | Population Mitochondria Different-Phenotype (%) (U2OS [1]; [7]): 10% | Population Mitotic Cells (%) (U2OS [1]; [7]): 48% | Population Normal (%) (U2OS [1]; [7]): 95% | Population Pyknosed Nuclei (%) (U2OS [1]; [7]): 13% | Population Tubulin-Different-Phenotype (%) (U2OS [1]; [7]): 6% | Total Cell Count (U2OS [1]; [7]): 174 | Population Apoptotic (%) (U2OS [1]; [8]): 33% | Population Fragmented Nuclei (%) (U2OS [1]; [8]): 10% | Population Healthy Nuclei (%) (U2OS [1]; [8]): 77% | Population Hoechst High Intensity Objects (%) (U2OS [1]; [8]): 3% | Population Membrane Permeable-Phenotype (%) (U2OS [1]; [8]): 5% | Population Mitochondria Different-Phenotype (%) (U2OS [1]; [8]): 13% | Population Mitotic Cells (%) (U2OS [1]; [8]): 66% | Population Normal (%) (U2OS [1]; [8]): 96% | Population Pyknosed Nuclei (%) (U2OS [1]; [8]): 12% | Population Tubulin-Different-Phenotype (%) (U2OS [1]; [8]): 5% | Total Cell Count (U2OS [1]; [8]): 67 | Population Apoptotic (%) (U2OS [1]; [9]): 61% | Population Fragmented Nuclei (%) (U2OS [1]; [9]): 17% | Population Healthy Nuclei (%) (U2OS [1]; [9]): 51% | Population Hoechst High Intensity Objects (%) (U2OS [1]; [9]): 7% | Population Membrane Permeable-Phenotype (%) (U2OS [1]; [9]): 35% | Population Mitochondria Different-Phenotype (%) (U2OS [1]; [9]): 98% | Population Mitotic Cells (%) (U2OS [1]; [9]): 38% | Population Normal (%) (U2OS [1]; [9]): 92% | Population Pyknosed Nuclei (%) (U2OS [1]; [9]): 31% | Population Tubulin-Different-Phenotype (%) (U2OS [1]; [9]): 95% | Total Cell Count (U2OS [1]; [9]): 200 | Population Apoptotic (%) (U2OS [1]; [10]): 68% | Population Fragmented Nuclei (%) (U2OS [1]; [10]): 16% | Population Healthy Nuclei (%) (U2OS [1]; [10]): 47% | Population Hoechst High Intensity Objects (%) (U2OS [1]; [10]): 2% | Population Membrane Permeable-Phenotype (%) (U2OS [1]; [10]): 55% | Population Mitochondria Different-Phenotype (%) (U2OS [1]; [10]): 97% | Population Mitotic Cells (%) (U2OS [1]; [10]): 32% | Population Normal (%) (U2OS [1]; [10]): 97% | Population Pyknosed Nuclei (%) (U2OS [1]; [10]): 35% | Population Tubulin-Different-Phenotype (%) (U2OS [1]; [10]): 91% | Total Cell Count (U2OS [1]; [10]): 51 | Population Apoptotic (%) (U2OS [1]; [11]): 36% | Population Fragmented Nuclei (%) (U2OS [1]; [11]): 8% | Population Healthy Nuclei (%) (U2OS [1]; [11]): 82% | Population Hoechst High Intensity Objects (%) (U2OS [1]; [11]): 3% | Population Membrane Permeable-Phenotype (%) (U2OS [1]; [11]): 3% | Population Mitochondria Different-Phenotype (%) (U2OS [1]; [11]): 8% | Population Mitotic Cells (%) (U2OS [1]; [11]): 64% | Population Pyknosed Nuclei (%) (U2OS [1]; [11]): 9% | Population Tubulin-Different-Phenotype (%) (U2OS [1]; [11]): 6% | Total Cell Count (U2OS [1]; [11]): 178 | Population Apoptotic (%) (U2OS [1]; [12]): 22% | Population Fragmented Nuclei (%) (U2OS [1]; [12]): 13% | Population Healthy Nuclei (%) (U2OS [1]; [12]): 73% | Population Hoechst High Intensity Objects (%) (U2OS [1]; [12]): 4% | Population Membrane Permeable-Phenotype (%) (U2OS [1]; [12]): 7% | Population Mitochondria Different-Phenotype (%) (U2OS [1]; [12]): 20% | Population Mitotic Cells (%) (U2OS [1]; [12]): 77% | Population Normal (%) (U2OS [1]; [12]): 96% | Population Pyknosed Nuclei (%) (U2OS [1]; [12]): 12% | Population Tubulin-Different-Phenotype (%) (U2OS [1]; [12]): 11% | Total Cell Count (U2OS [1]; [12]): 73 | Population Apoptotic (%) (U2OS [1]; [13]): 73% | Population Fragmented Nuclei (%) (U2OS [1]; [13]): 20% | Population Healthy Nuclei (%) (U2OS [1]; [13]): 37% | Population Hoechst High Intensity Objects (%) (U2OS [1]; [13]): 12% | Population Membrane Permeable-Phenotype (%) (U2OS [1]; [13]): 46% | Population Mitochondria Different-Phenotype (%) (U2OS [1]; [13]): 94% | Population Mitotic Cells (%) (U2OS [1]; [13]): 26% | Population Normal (%) (U2OS [1]; [13]): 87% | Population Pyknosed Nuclei (%) (U2OS [1]; [13]): 41% | Population Tubulin-Different-Phenotype (%) (U2OS [1]; [13]): 98% | Total Cell Count (U2OS [1]; [13]): 281 | Population Apoptotic (%) (U2OS [1]; [14]): 68% | Population Fragmented Nuclei (%) (U2OS [1]; [14]): 17% | Population Healthy Nuclei (%) (U2OS [1]; [14]): 56% | Population Hoechst High Intensity Objects (%) (U2OS [1]; [14]): 6% | Population Membrane Permeable-Phenotype (%) (U2OS [1]; [14]): 56% | Population Mitochondria Different-Phenotype (%) (U2OS [1]; [14]): 93% | Population Mitotic Cells (%) (U2OS [1]; [14]): 31% | Population Normal (%) (U2OS [1]; [14]): 93% | Population Pyknosed Nuclei (%) (U2OS [1]; [14]): 26% | Population Tubulin-Different-Phenotype (%) (U2OS [1]; [14]): 82% | Total Cell Count (U2OS [1]; [14]): 75 | Growth Rate (HEK-293T; 0 h, replicate number 2, timepoint 0 hours): 1 | Growth Rate (HEK-293T; [15]): 0 | Growth Rate (HEK-293T; [16]): 0 | Growth Rate (HEK-293T; [17]): 0 | Growth Rate (HEK-293T; [18]): 0 | Growth Rate (Fibroblast; 0 h, replicate number 1, timepoint 0 hours): 1 | Growth Rate (Fibroblast; [15]): 1 | Growth Rate (Fibroblast; 6 h, replicate number 2, timepoint 6 hours): 0 | Growth Rate (Fibroblast; [16]): 0 | Growth Rate (Fibroblast; [17]): 0 | Growth Rate (Fibroblast; [18]): 0 | Growth Rate (U2OS [2]; [15]): 0 | Growth Rate (U2OS [2]; [16]): 0 | Growth Rate (U2OS [2]; [17]): 0 | Growth Rate (U2OS [2]; [18]): 0

— ChEMBL document CHEMBL4689842, “EUbOPEN Chemogenomics Library wave 1” (2021)
